Test results as given in ChEMBL document CHEMBL1165977, “Novel analogues of Istaroxime, a potent inhibitor of Na(+),K(+)-ATPase: Synthesis, structure-activity relationship and 3D-quantitative structure-activity relationship of derivatives at position 6 on the androstane scaffold” (Bioorg Med Chem, 2010).

Legend:
[1] = Inhibition of dog kidney Na+K+-ATPase assessed as hydrolysis of [32P]ATP; set-up: species or system Canis lupus familiaris
Procedure, shortened: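 Dog kidney Na+,K+-ATPase, isolated and purified by the Jørgensen method. Enzyme activity was read as % hydrolysis of 32P-ATP with versus without test compound. IC50 was obtained by nonlinear least-squares curve fitting, as the mean of two or three experiments.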

Cavia porcellus [2] = assay: Positive inotropic activity in guinea pig atria assessed as increase in […] at 0.16 ml/min, iv; assay type: functional
Cavia porcellus [3] = species: Cavia porcellus; assay: Positive inotropic activity in electrically driven guinea pig atria assessed as maximal concentration required to increase in […]; assay type: functional
[4] = Therapeutic index, ratio of lethal dose to ED80 for inotropic activity in guinea pig; assay type: organism-based, Cavia porcellus; details: in vivo
Procedure, shortened: (§1)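 Anesthetized guinea pigs with a jugular vein cannula and an intubated trachea for spontaneous respiration. After stabilization, drug was infused iv at 0.16 mL/min until death or for up to 90 min. Vehicle was DMSO diluted in physiological solution to 1% DMSO final. Read-out was +dP/dt_max. ED80 (dose raising +dP/dt_max by 80%) came from the dose–response, and the doses giving maximum inotropy and death were recorded, giving the lethal dose/ED80 ratio.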

Cavia porcellus [5] = assay: Positive inotropic activity in iv dosed guinea pig atria assessed as concentration required to increase in […]; assay type: functional
Cavia porcellus [6] = assay: Toxicity in guinea pig assessed as death at 0.16 ml/min, iv up to 90 mins; assay type: organism-based; details: in vivo, 1.5 h; procedure, shortened: as §1

| Compound | IC50 [1] [nM] | Emax (Cavia porcellus [2]) [%] | Activity (Cavia porcellus [3]) [µM/g] | selectivity ratio [4] | ED80 (Cavia porcellus [5]) [µM/g] | Activity (Cavia porcellus [6]) |
| --- | --- | --- | --- | --- | --- | --- |
| C[C@]12CC/C(=N\OCCN)C[C@@H]1[C@@H](CCO)C[C@@H]1[C@@H]2CC[C@]2(C)C(=O)CC[C@@H]12.Cl | 320 | 238 | 17 | 23 | 2.5 |  |
| C[C@]12CC/C(=N\OCCN)C[C@@H]1[C@@H](O[N+](=O)[O-])C[C@@H]1[C@@H]2CC[C@]2(C)C(=O)CC[C@@H]12.O=C(O)/C=C/C(=O)O | 330 | 172 | 9.8 | 8 | 3.6 |  |
| C[C@]12CC/C(=N\O[C@@H]3CCNC3)C[C@@H]1[C@@H](C(N)=O)C[C@@H]1[C@@H]2CC[C@]2(C)C(=O)CC[C@@H]12.Cl | 140 | 109 | 8.8 |  | 2.2 | Non-toxic |
| CNCCCO/N=C1\CC[C@@]2(C)[C@H](C1)[C@@H](CO)C[C@@H]1[C@@H]2CC[C@]2(C)C(=O)CC[C@@H]12.Cl | 690 | 263 | 9 | 28 | 1.5 |  |
| CNCCCO/N=C1\CC[C@@]2(C)[C@H](C1)[C@@H](C)C[C@@H]1[C@@H]2CC[C@]2(C)C(=O)CC[C@@H]12.Cl | 910 | 213 | 18 |  | 8.1 | Non-toxic |
| CO[C@H]1C[C@@H]2[C@H](CC[C@]3(C)C(=O)CC[C@@H]23)[C@@]2(C)CC/C(=N\OCCN)C[C@H]12.Cl | 710 | 167 | 18 | 9 | 4.3 |  |
| CNCCCO/N=C1\CC[C@@]2(C)[C@H](C1)[C@@H](NC=O)C[C@@H]1[C@@H]2CC[C@]2(C)C(=O)CC[C@@H]12.Cl | 1100 | 177 | 2.8 | 47 | 0.93 |  |
| COC(=O)[C@H]1C[C@@H]2[C@H](CC[C@]3(C)C(=O)CC[C@@H]23)[C@@]2(C)CC/C(=N\O[C@@H]3CCNC3)C[C@H]12.Cl | 160 | 164 | 23 |  | 11 | Non-toxic |
| C[C@]12CC/C(=N\OCCN)C[C@@H]1/C(=N/O)C[C@@H]1[C@@H]2CC[C@]2(C)C(=O)CC[C@@H]12.Cl | 24 | 180 | 4.3 | 11 | 0.84 |  |
| CNCCCO/N=C1\CC[C@@]2(C)[C@H](C1)/C(=N/O)C[C@@H]1[C@@H]2CC[C@]2(C)C(=O)CC[C@@H]12.Cl | 200 | 158 | 15 |  | 7.1 | Non-toxic |
| C[C@]12CC/C(=N\OCCN)C[C@@H]1[C@@H](NC=O)C[C@@H]1[C@@H]2CC[C@]2(C)C(=O)CC[C@@H]12.O=C(O)/C=C/C(=O)O | 160 | 174 | 27 | 33 | 2 |  |
| C[C@]12CC/C(=N\O[C@@H]3CCNC3)C[C@@H]1[C@@H](NC=O)C[C@@H]1[C@@H]2CC[C@]2(C)C(=O)CC[C@@H]12.Cl | 41 | 142 | 6 | 11 | 1.6 |  |
| C[C@H]1O[C@@H](O[C@H]2[C@@H](O)C[C@H](O[C@H]3[C@@H](O)C[C@H](O[C@H]4CC[C@@]5(C)[C@H](CC[C@@H]6[C@@H]5C[C@@H](O)[C@]5(C)[C@@H](C7=CC(=O)OC7)CC[C@]65O)C4)O[C@@H]3C)O[C@@H]2C)C[C@H](O)[C@@H]1O [DIGOXIN] | 310 |  | 0.97 | 3.2 | 0.41 | Toxic |
